Screens as filed in PubChem.
Hits are enriched below; roughly 3.5% of the tested compounds scored in any of these assays.
MrgX1 antagonist – antagonists of human MrgX1 receptor, primary screen, HEK293 cells, Fluo-4 calcium flux | AID 588676, 2011 | Mas-related G-protein coupled receptor member X1 (Homo sapiens), Q96LB2 | BAM8-22 antagonism; stronger effect = lower value | B-score at 10 µM | 1.3% of 310,000 active;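 active = calcium-response B-score plate-corrected more than 3 library SD below zero, starting fluorescence within 5 deviations, no agonist response on first addition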;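 note: peak minus trough fluorescence over baseline after final BAM8-22 challenge near maximal dose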
Target sequence (Q96LB2 whole entry, looked up): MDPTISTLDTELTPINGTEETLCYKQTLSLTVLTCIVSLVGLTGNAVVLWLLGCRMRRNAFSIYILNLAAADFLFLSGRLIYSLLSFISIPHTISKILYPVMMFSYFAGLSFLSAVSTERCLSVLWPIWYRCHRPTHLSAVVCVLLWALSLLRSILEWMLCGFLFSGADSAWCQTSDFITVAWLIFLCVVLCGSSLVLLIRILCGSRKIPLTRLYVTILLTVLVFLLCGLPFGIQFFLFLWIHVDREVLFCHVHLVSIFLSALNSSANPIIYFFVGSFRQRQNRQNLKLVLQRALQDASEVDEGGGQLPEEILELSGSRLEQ
RGS4 pot – RGS4 potentiators or activators, primary screen, cell-based, HEK293 M3R inducible RGS4, calcium flux; carbachol calcium flux Fluo4; stronger effect = lower value; B-score at 10 µM; 0.92% of 310,000 active;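 active = B-score of the integrated calcium signal more than 4 SD below the library mean, with starting fluorescence not abnormally high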;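 note: negative B-score means reduced calcium response which marks RGS4 activation or potentiation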
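Assay system: Inducible-RGS4 HEK293 cells carrying M3 receptor | Schedule: Compound preincubation 20 min at room temperature before agonist | Signal: Kinetic calcium fluorescence imaging with Fluo4-AM dye, 2 µM | Read-out basis: B score from integrated fluorescence ratio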
RGS4 block – RGS4 inhibitors, primary screen, cell-based, HEK293 M3R inducible RGS4, calcium flux. Regulator of G-protein signaling 4 (Homo sapiens), P49798. Fluo-4 calcium flux; stronger effect = higher value; triggered by carbachol at its EC20. B-score at 10 µM. 0.45% of 310,000 active;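 active = B-score, a plate-corrected calcium signal, over three deviations above library mean, with baseline fluorescence within five deviations of library mean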;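 note: RGS4 expression induced by doxycycline in cells with stable M3 receptor; B-score is computed from the integrated fluorescence ratio over baseline after carbachol; higher B-score means a larger calcium signal and so more RGS4 inhibition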
Target sequence (P49798 whole entry, looked up): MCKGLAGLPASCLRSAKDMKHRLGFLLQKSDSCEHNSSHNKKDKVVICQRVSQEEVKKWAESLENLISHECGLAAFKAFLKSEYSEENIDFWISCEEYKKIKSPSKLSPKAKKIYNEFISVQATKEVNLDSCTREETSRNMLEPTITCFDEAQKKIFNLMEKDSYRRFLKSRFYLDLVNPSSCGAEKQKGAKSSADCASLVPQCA
MrgX1 allo act – positive allosteric modulators of MrgX1, primary screen, HEK293 cells, Fluo-4 calcium flux. Mas-related G-protein coupled receptor member X1 (Homo sapiens), Q96LB2. FDSS; stronger effect = higher value. B-score at 10 µM. 0.63% of 310,000 active. AID 588675, 2011;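 active = plate-corrected calcium response at least 3 library SD above typical, normal starting fluorescence, not activating the receptor alone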;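 note: compound read alongside a low EC10 to EC30 dose of BAM8-22 agonist; peak minus trough fluorescence over baseline measured at the second addition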
MrgX1 ag – agonists of human MrgX1 receptor, primary screen, HEK293 cells, Fluo-4 calcium flux; Mas-related G-protein coupled receptor member X1 (Homo sapiens), Q96LB2; Fluo-4 calcium fluorescence, agonist mode; stronger effect = higher value; B-score at 10 µM; 0.44% of 310,000 active; AID 588627, 2011;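 active = calcium response B-score plate-corrected fluorescence ratio at least 3 library SD, with starting fluorescence B-score inside 5 SD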
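Material – MrgX1-expressing HEK293 cells · Input – 15,000 cells seeded per well · Dosing – compound as first of three additions · Times – overnight seeding, then 1 h dark dye loading · Measured by – kinetic Fluo-4 NW fluorescence of intracellular calcium · Read-out – B-scored fluorescence response ratio · Benchmarks – positive and negative control wells on each plate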
MrgX1 ag confirm – MrgX1 receptor agonists, duplicate retest, confirmation, HEK293 cells, Fluo-4 calcium flux; shares compounds with MrgX1 ag; Fluo-4 calcium fluorescence, FDSS; activation, % at 10 µM; 78% of 600 active; AID 602412, 2012;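 active = calcium signal rise, corrected for plate position, at least 3 library SD high, with starting brightness within 5 such deviations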
HEK293 Ca flux – nonspecific calcium signal in parental HEK293, confirmation, counter-screen for MrgX1 antagonist project, parental HEK293 cells, Fluo-4 calcium flux | 2% of 4,000 active | Fluo-4 calcium fluorescence, FDSS | AID 624111, 2012 | fluorescence ratio F(max-min)/F0 at 10 µM | shares compounds with MrgX1 antagonist;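 active = duplicate-averaged calcium fluorescence ratio at least three times the standard deviation of buffer wells, a nonspecific response in parental cells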
HEK293 Ca counter – calcium response in parental HEK293 cells, primary screen, counter-screen for MrgX1 allosteric activator project, cell-based, Fluo-4 calcium flux, duplicate | Fluo-4 fluorescence ratio; stronger effect = higher value | fluorescence ratio F(max-min)/F0 at 10 µM | shares compounds with MrgX1 antagonist | 0.4% of 4,000 active | AID 624114, 2012;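 active = calcium fluorescence ratio, averaged over duplicates, at least 3 SD of the buffer-well ratio, meaning a nonspecific response in receptor-free cells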;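 note: untransfected parental HEK293 lacking MrgX1 used as counterscreen for MrgX1 allosteric activators; fluorescence change taken during the second addition on a kinetic imager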
HEK293 Ca cntr2 – calcium response in parental HEK293 cells, primary screen, counter-screen for MrgX1 agonist project, cell-based, Fluo-4 calcium flux, duplicate, agonist mode. fluorescence ratio F(max-min)/F0 at 10 µM. 8.7% of 4,000 active. shares compounds with MrgX1 antagonist. AID 624115, 2012. Fluo-4 calcium fluorescence (FDSS); stronger effect = higher value;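 active = calcium fluorescence ratio at least three times the spread of buffer wells, meaning a non-specific response in parental cells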
A number is an active result; 0 = inactive; - = not tested or not shown.

SMILES | MrgX1 antagonist | RGS4 pot | RGS4 block | MrgX1 allo act | MrgX1 ag | MrgX1 ag confirm | HEK293 Ca flux | HEK293 Ca counter | HEK293 Ca cntr2
OCCC1CN(Cc2cn[nH]c2C2CCCCC2)CCN1C1CCCC1 (stereo not given) | 0 | 0 | 0 | 0 | 0 | - | - | - | -
COc1ccc(-c2csc(NC(=O)CSCc3c(C)noc3C)n2)cc1OC | 0 | 0 | 0 | 0 | 44 | 0 | 0 | 0 | 0
COc1ccc(/C=C/C(=O)Nc2ccccc2C(=O)NCC(c2ccc(OC)cc2)N(C)C)cc1 (stereo not given) | 0 | 0 | 0 | 0 | 0 | - | - | - | -
CCOC(=O)c1[nH]c(CO)c(C(=O)OCC)c1C | 0 | 0 | 0 | 0 | 0 | - | - | - | -
CCCc1cc(N2CCOCC2)n2ncc(-c3ccccc3)c2n1 | 0 | 0 | 0 | 0 | 0 | - | - | - | -
CN(C)S(=O)(=O)c1cccc(-n2sc3ccccc3c2=O)c1 | 0 | - | - | 0 | 37 | 225% | 0 | 0 | 50
Cc1ccc(N/C(N)=N/c2nc(C)cc(C)n2)cc1 | 0 | 0 | 0 | 0 | 124 | 432% | 0 | 0 | 97
CC[C@@H](C(=O)[C@@H](C)[C@@H](O)[C@H](C)CCc1ccc(C)c(O)c1C(=O)O)[C@H]1O[C@](CC)([C@H]2CC[C@](O)(CC)[C@H](C)O2)C[C@@H]1C | 0 | 0 | 0 | 0 | 147 | 909% | 0 | 0 | 198
N#Cc1ccc(-c2cccnc2)nc1SCC(=O)c1ccccc1 | 0 | 0 | 0 | 0 | 30 | 197% | 0 | 0 | 0
O=S(=O)(Nc1c(O)ccc2ccccc12)c1ccc(F)cc1 | 0 | 0 | 0 | 0 | 40 | 81% | 0 | 0 | 0
COc1cc2ncnc(NCc3ccc(Cl)cc3)c2cc1OC | 0 | 0 | 0 | 0 | 33 | 136% | 0 | 0 | 0
Cc1nnc(NC(=O)c2sc3nc(-c4cccs4)cc(C(F)(F)F)c3c2N)s1 | 0 | 0 | 0 | 0 | 31 | 299% | 0.3 | 0 | 63
N#CSCC(=O)c1cccc2ccccc12 | 0 | - | - | 0 | 27 | 230% | 0 | 0 | 0
Cc1cc(-c2csc(N)n2)c(C)n1C | 0 | 0 | 0 | 0 | 31 | 150% | 0 | 0 | 0
ClCC1=Nc2ccccc2Cc2ccccc21 | 0 | 0 | 0 | 0 | 29 | 111% | 0 | 0 | 0
O=c1c2ccccc2sn1-c1ccccc1 | 0 | 0 | 0 | 0 | 41 | 229% | 0 | 0 | 49
Cc1cc(C2=NNC(=NC3CC3)SC2)c(C)n1Cc1ccco1 | 0 | - | - | 0 | 0 | - | - | - | -
CCN1CCN(c2ncc(C(=O)Nc3c(F)cc(F)cc3Br)c3ccccc23)CC1 | 0 | 0 | 0 | 0 | 0 | - | - | - | -
O=C(CN(C(=O)c1csnn1)c1cccc(C(F)(F)F)c1)NCCc1ccccc1 | 0 | 0 | 0 | 0 | 0 | - | - | - | -
CCn1c(=O)c([N+](=O)[O-])c(NCC(O)c2ccccc2)c2ccccc21 (stereo not given) | 0 | 0 | 0 | 0 | 0 | - | - | - | -
Fc1ccc(-c2cc(C(F)(F)C(F)F)[nH]n2)cc1 | 0 | 0 | 0 | 0 | 41 | 212% | 0 | 0 | 48
CCCCN1C2=C(C(=O)CC(C)(C)C2)C(c2ccccc2)C2=C1c1ccccc1C2=O (stereo not given) | 0 | 0 | 0 | 0 | 0 | - | - | - | -
O=C1NC(Nc2ccccn2)(C(F)(F)F)C(=O)N1c1ccc(F)cc1 (stereo not given) | 0 | 0 | 0 | 0 | 32 | 207% | 0 | 0 | 54
CCOC(=O)C1CCCN(C(=O)c2csc(-c3ccc4c(c3)CCO4)n2)C1 (stereo not given) | 0 | 0 | 0 | 0 | 0 | - | - | - | -
CC(=O)N1N=C(c2ccc(C)cc2)OC1c1ccc(Br)cc1 (stereo not given) | 0 | 0 | 0 | 0 | 0 | - | - | - | -
SMILES | MrgX1 antagonist | RGS4 pot | RGS4 block | MrgX1 allo act | MrgX1 ag | MrgX1 ag confirm | HEK293 Ca flux | HEK293 Ca counter | HEK293 Ca cntr2
CCOc1ccccc1NC(=O)COC(=O)C1CC(=O)N(c2c(C)cccc2C)C1 (stereo not given) | 0 | 0 | 0 | 0 | 28 | 0 | 0 | 0 | 0
CC(/C=N/NC(=O)c1cc(-c2cccnc2)nc2c1c(C)nn2-c1ccccc1)=C\c1ccccc1 | 0 | 0 | 0 | 0 | 0 | - | - | - | -
COc1ccccc1-c1cc(SC)c(C#N)c(=O)o1 | 0 | 0 | 0 | 0 | 0 | - | - | - | -
C=C1N(c2cccc(Cl)c2)C(=O)OC1(C)C | 0 | 0 | 0 | 0 | 0 | - | - | - | -
Cc1cc(Nc2ccc(Cl)cc2)nc(N)n1 | 0 | 0 | 0 | 0 | 35 | 207% | 0 | 0 | 0
COc1ccccc1-n1c(SCC(=O)Nc2ccc(NC(C)=O)cc2)nc2c([nH]c3ccccc32)c1=O | 0 | 0 | 0 | 0 | 0 | - | - | - | -
CCC1Oc2ccccc2N(CC(=O)NC2CC2)C1=O (stereo not given) | 0 | 0 | 0 | 0 | 0 | - | - | - | -
O=C(Cc1c2ccccc2nc2ccccc12)c1ccccc1 | 0 | 0 | 0 | 0 | 31 | 0 | 0 | 0 | 0
Cc1ccc(-c2cc3ccccc3nc2N)cc1 | 0 | 0 | 0 | 0 | 43 | 220% | 0 | 0 | 0
O=C(O)c1ccc(CSc2nc(-c3ccccc3)cc(C(F)(F)F)n2)cc1 | 0 | 0 | 0 | 0 | 0 | - | - | - | -
COc1ccc(N=C2S/C(=C\c3ccc(OCC(=O)O)cc3)C(=O)N2CCc2c[nH]c3ccccc23)cc1 | - | 0 | 0 | - | - | - | - | - | -
N#CC1=C(SCc2ccccc2)NC(=O)CC1c1ccco1 (stereo not given) | 0 | 0 | 0 | 0 | 41 | 180% | 0 | 0 | 0
COc1ccc(C(=O)N2CCN(c3ccccc3OC)CC2)cc1 | 0 | 0 | 0 | 0 | 0 | - | - | - | -
Cc1cc(C)cc(NC(=O)NCc2c(-c3ccccc3)noc2C)c1 | 0 | 0 | 0 | 0 | 0 | - | - | - | -
COc1cccc(C(=O)Nc2ccc(NC(C)=O)cc2)c1 | 0 | 0 | 0 | 0 | 0 | - | - | - | -
CC(=O)C(C)n1c(CN(C)Cc2ccccc2)nc2c1c(=O)n(C)c(=O)n2C (stereo not given) | 0 | 0 | 0 | 0 | 0 | - | - | - | -
CCOC(=O)C1=C(COC(=O)C2(C)CC2(Cl)Cl)NC(=O)NC1c1ccccc1 (stereo not given) | 0 | 0 | 0 | 0 | 0 | - | - | - | -
CC(c1ccco1)N(C(=O)c1ccc(Cl)c([N+](=O)[O-])c1)c1ccccn1 (stereo not given) | 0 | 0 | 0 | 0 | 0 | - | - | - | -
